Experimental data collected from several papers.
Lines come from different studies, so protocols differ.
Target: Dual specificity tyrosine-phosphorylation-regulated kinase 3 (DYRK3, Homo sapiens, UniProt O43781)
Observed: enzyme activity
Mode: inhibitor
One construct used (O43781 1-588): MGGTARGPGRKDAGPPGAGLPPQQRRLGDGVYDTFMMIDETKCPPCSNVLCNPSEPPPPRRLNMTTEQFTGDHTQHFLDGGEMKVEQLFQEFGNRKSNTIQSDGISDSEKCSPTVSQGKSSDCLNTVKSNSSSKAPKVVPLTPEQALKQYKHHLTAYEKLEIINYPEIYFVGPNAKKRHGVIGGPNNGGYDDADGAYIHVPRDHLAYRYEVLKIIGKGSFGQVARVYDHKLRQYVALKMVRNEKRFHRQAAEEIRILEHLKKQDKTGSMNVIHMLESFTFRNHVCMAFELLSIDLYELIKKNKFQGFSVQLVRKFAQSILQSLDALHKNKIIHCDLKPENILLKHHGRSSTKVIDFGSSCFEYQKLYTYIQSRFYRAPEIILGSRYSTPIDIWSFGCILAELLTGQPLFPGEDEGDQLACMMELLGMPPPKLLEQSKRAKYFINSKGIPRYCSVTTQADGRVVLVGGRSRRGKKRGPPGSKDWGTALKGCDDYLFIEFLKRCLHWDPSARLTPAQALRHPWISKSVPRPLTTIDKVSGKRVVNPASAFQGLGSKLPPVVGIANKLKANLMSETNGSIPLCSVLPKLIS

| Compound | assay | conditions | remaining activity |
| --- | --- | --- | --- |
| CC(C)(C)C(=O)c1sc(NC2CCCCC2)nc1N |  | 10 µM | 96% |
| COc1cc(Cl)c(C(=O)N[C@@H](CN[C@H]2CC[C@@H](N)CC2)Cc2ccc(C#N)cc2)cc1-c1ccc(CN[C@H](C)c2ccc(C)cc2)o1 |  | 1 µM | 99% |
| O=C(Nc1cnn(-c2csc(C(=O)NC3COC3)c2)c1)Nc1c(F)cccc1Cl |  | 5 µM | 99.2% |
| CC(C)(C)c1nc2c(s1)c1nc(N)ncc1c1ccc(NS(=O)(=O)c3c(F)cccc3F)c(F)c12 | radiometric | 1 µM | 83% |
| Cc1sc(C(=O)NC2COC2)cc1-n1cc(NC(=O)Nc2c(F)cccc2Cl)cn1 |  | 10 µM | 101% |
| COc1cc(Nc2cnc(C#N)c(O[C@H](C)CN(C)C)n2)ncc1-c1cnn(C)c1 | radiometric | 10 µM | 79% |
| O=C(O)c1ccc2c(c1)nc(Nc1ccc(F)c(Cl)c1)c1ccncc12 | radiometric | 1 µM | 1% |
| Nc1nc(NC2CCCCC2)sc1C(=O)c1ccccc1 |  | 10 µM | 57% |
| O=C(O)c1ccc2c(c1)nc(Nc1ccccc1Cl)c1ncncc12 | radiometric | 1 µM | 66% |
| Cn1c(=O)n(-c2ccc(C(C)(C)C#N)cc2)c2c3cc(-c4cnc5ccccc5c4)ccc3ncc21 |  | 10 µM | 56% |
| O=C(O)c1ccc2c(c1)nc(Nc1ccccc1)c1ncncc12 | radiometric | 1 µM | 22% |
| FC(F)c1nc2ccccc2n1-c1nc(N2CCOCC2)nc(N2CCOCC2)n1 |  | 10 µM | 87% |
| O=C(O)c1ccc2c(c1)nc(Nc1ccc3ccccc3c1)c1ncncc12 | radiometric | 1 µM | 0% |
| CC(C)(C)c1nc(-c2cccc(NS(=O)(=O)c3c(F)cccc3F)c2F)c(-c2ccnc(N)n2)s1 | radiometric | 1 µM | 91% |
| N#Cc1cccc(Nc2nc3cc(C(=O)O)ccc3c3cncnc23)c1 | radiometric | 1 µM | 15% |
| CC(C)(O)[C@H]1CC[C@H](Nc2ccc3ncc(-c4cccc(C(F)(F)F)c4)n3n2)CC1 |  | 1 µM | 63.6% |
